Assay: Toxicity liver stage against HepG2, at 10uM
Type: cell-based
Parameters: test concentration 10 uM, cell line HepG2-A16-CD81EGFP
Conditions: human, HepG2-A16-CD81EGFP cells; read-out: INHIBITION
In short: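 Uninfected HepG2-A16-CD81EGFP cells, 3 × 10^3 per well, 1536-well, plated on prespotted compound at 10 μM final, parasite-free screening media added to match infected plates; puromycin 10 μM positive, DMSO 0.5% negative; run in parallel with 48 h PbLuc assay at 37 °C, 5% CO2; viability by CellTiter-Glo luminescence, normalized to controls.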

| Structure (SMILES) | cytotoxicity at 10 µM [%] |
| --- | --- |
| CNS(=O)(=O)c1ccc(C(=O)NC2CCOc3ccccc32)o1 (stereo unspecified) | -9.26 |
| COc1ccc(S(=O)(=O)N2C[C@H](OC)[C@]3(CCCO3)C2)cc1 | 1.64 |
| CCOC(=O)N1CCN(C(=O)CCn2cccc2)CC1 | 5.62 |
| Cc1nc(-c2cc(Cl)c3c(c2)CC(CN)O3)c[nH]1 (stereo unspecified) | -12.2 |
| CC(C)(C)c1nc(CN2CCN(C(=O)c3cnccn3)CC2)cs1 | -5.92 |
| CN1CCC(Nc2cc(Cl)ccc2OCC(F)(F)F)C1=O (stereo unspecified) | -2.71 |
| COc1ccc2nnc(CCCC(=O)NCCC3=CCCCC3)n2n1 | 2.73 |
| CN1CCN(C(=O)c2csnn2)c2ccccc21 | -1.15 |
| Cc1ccc(CNC(=O)N(C)Cc2ccc([S+](C)[O-])cc2)s1 (stereo unspecified) | 6.75 |
| COc1ccc(OCCN2CCC(c3ccnn3CCO)CC2)cc1 | -6.9 |
| Cc1nc(C)n(CC(=O)N2CCCC(c3cc4ccccc4cn3)C2)n1 (stereo unspecified) | -22.1 |
| CN(Cc1ccccc1)C(=O)CCNS(=O)(=O)c1cccnc1 | -1.24 |
| CN(C)[C@@H]1CO[C@H](CNC(=O)c2ccccc2)[C@H]1O | -1.9 |
| CC(C)(C)c1cc(NC(=O)C2CCCO2)n(-c2ccccn2)n1 (stereo unspecified) | -1.26 |
| CC(=O)NCCCSC1CCN(c2c(F)cccc2F)C1=O (stereo unspecified) | -6.35 |
| O=C(O)CN1CCc2onc(C(c3ccccc3)c3ccccc3)c2C1 | -0.849 |
| CCCc1nc(CNCC2CCCN2c2cccnn2)cs1 (stereo unspecified) | -7.07 |
| Cc1ncsc1C(=O)NC1CCN(CC(=O)N(C)c2ccccc2)CC1 | 1.26 |
| C[C@@H]1CN(C2(C(=O)N3CC[C@H](O)C3)Cc3ccccc3C2)C[C@H](C)O1 | -5.19 |
| CCOC1CCCN(C(=O)c2nn(-c3ccccc3F)cc2O)C1 (stereo unspecified) | -4.62 |
| O=C(c1ccc(S(=O)(=O)N2CCSCC2)cc1)N1CCCCCC1 | 13.9 |
| CCOc1ccc(CNC(C)c2cccc(S(=O)(=O)NC)c2)cc1 (stereo unspecified) | 16.1 |
| Cc1ccc(Oc2ncccc2C(=O)N(C)CCCN(C)C)cc1 | 1.73 |

| Structure (SMILES) | cytotoxicity at 10 µM [%] |
| --- | --- |
| CCN1CCN(C(=O)c2cc(-c3ccc(C)o3)n[nH]2)[C@H]2CS(=O)(=O)C[C@H]21 | -4.25 |
| CCCN1CCCN(c2ccc(-n3ccc(C)n3)nn2)CC1 | -1.2 |
| CCc1nc(CN(C)C(=O)C2CC(=O)N(c3cccc(O)c3)C2)no1 (stereo unspecified) | -10.2 |
| O=C(NC1CCCCC1)[C@H]1CNC[C@@H](COc2cccnc2)C1 | -8.98 |
| CC(=O)N[C@H]1CCO[C@@H](c2cccc(NC(=O)C(C)(C)C)c2)C1 | 6.17 |
| c1cnc(N2CCOCC3(CCCN(c4nncs4)C3)C2)cn1 (stereo unspecified) | 3.92 |
| CC(=O)Nc1ccc(CN2CCCC(c3cc4ncccc4[nH]3)C2)cc1 (stereo unspecified) | 0.99 |
| Cc1csc(N2CCN(C(=O)Cc3cccs3)CC2)n1 | -23.3 |
| CC(C)(O)CN1CCC(=O)N(Cc2ccco2)Cc2cc(F)ccc21 | -3.66 |
| O=C(NCCO)Nc1ccc(Cl)cc1-n1cccc1 | 7.82 |
| COc1ccc(C2OC(COc3ccc(C)cc3)=NN2C(C)=O)cc1 (stereo unspecified) | -6.19 |
| CCc1nnsc1C(=O)N1CCCC(c2nc3ccccc3[nH]2)C1 (stereo unspecified) | 4.52 |
| CS(=O)(=O)CCSCc1cccc2cccnc12 | -6.64 |
| COc1cc(-c2nc3c([nH]2)CCCNC3=O)ccc1OC(C)C | 13.3 |
| Fc1cccc(-c2nnn3c2COC(CNc2ncccn2)C3)c1 (stereo unspecified) | -65.3 |
| COC1(CNC(=O)c2cccc(C#N)c2)CCSC1 (stereo unspecified) | -7.93 |
| CCOc1ccc(CN(C)C(C)C(=O)Nc2cc(C)no2)cc1 (stereo unspecified) | 10.6 |
| CC1CN(Cc2ccccn2)CCN1c1ccc2nncn2n1 (stereo unspecified) | -1.07 |
| COC(=O)COc1nc(C(C)C)no1 | -6.22 |
| Cn1ccnc1CCNC(=O)C1CCCN(Cc2cccc(F)c2)C1 (stereo unspecified) | -6.87 |
| CCn1cnnc1CNC(=O)C1COc2ccc(Cl)cc2C1 (stereo unspecified) | -0.845 |
| Cc1ccc2c(n1)N(C)CCN(C(=O)C1CC1)C2 | -2.15 |
| O=c1ccc(-c2cccs2)nn1CN1CCCCCC1 | -5.51 |

From ChEMBL document CHEMBL4513216, “Probing the Open Global Health Chemical Diversity Library for Multistage-Active Starting Points for Next-Generation Antimalarials” (ACS Infect Dis, 2020)
